For orientation: IC50 means the concentration that gives 50% inhibition.

These results are taken from ChEMBL document CHEMBL3351294, “Discovery of a selective, substrate-competitive inhibitor of the lysine methyltransferase SETD8” (J Med Chem, 2014).

Assay [1] concerns the target T1, Histone-lysine N-methyltransferase EHMT2 (Homo sapiens, UniProt Q96KQ7).
T1 sequence (Q96KQ7 whole entry): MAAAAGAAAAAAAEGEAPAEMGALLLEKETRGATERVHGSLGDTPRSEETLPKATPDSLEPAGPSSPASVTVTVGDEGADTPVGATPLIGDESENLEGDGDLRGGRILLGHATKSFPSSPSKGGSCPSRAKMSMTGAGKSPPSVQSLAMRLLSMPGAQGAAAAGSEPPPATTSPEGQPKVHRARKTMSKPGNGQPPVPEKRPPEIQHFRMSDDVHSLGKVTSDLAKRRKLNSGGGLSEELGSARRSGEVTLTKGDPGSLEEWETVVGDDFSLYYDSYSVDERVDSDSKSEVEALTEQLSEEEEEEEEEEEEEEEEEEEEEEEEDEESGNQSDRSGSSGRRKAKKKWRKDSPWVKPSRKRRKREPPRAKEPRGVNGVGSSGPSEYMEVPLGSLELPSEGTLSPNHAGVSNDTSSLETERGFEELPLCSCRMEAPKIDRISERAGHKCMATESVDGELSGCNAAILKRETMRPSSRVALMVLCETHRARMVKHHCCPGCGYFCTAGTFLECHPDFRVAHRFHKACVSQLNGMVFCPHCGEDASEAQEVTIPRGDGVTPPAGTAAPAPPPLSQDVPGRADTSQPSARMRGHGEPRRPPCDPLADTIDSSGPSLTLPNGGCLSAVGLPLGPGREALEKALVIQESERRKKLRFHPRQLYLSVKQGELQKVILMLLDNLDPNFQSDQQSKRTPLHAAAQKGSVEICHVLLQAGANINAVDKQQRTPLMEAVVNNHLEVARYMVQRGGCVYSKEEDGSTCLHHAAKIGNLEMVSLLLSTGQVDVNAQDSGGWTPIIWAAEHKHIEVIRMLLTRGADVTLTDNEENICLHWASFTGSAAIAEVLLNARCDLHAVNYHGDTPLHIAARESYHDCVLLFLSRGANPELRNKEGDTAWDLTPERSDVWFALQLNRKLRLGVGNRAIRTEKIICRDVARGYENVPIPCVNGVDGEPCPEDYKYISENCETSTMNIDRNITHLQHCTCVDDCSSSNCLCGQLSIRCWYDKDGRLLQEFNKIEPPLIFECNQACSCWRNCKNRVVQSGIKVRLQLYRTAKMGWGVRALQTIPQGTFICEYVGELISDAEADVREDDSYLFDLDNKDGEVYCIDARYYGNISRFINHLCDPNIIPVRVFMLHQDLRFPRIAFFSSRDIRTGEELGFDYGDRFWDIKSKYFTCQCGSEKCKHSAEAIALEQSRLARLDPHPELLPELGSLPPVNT
As to the kind of experiment: Inhibition of G9a (unknown origin) assessed as incorporation of tritium-labeled methyl group to lysine or arginine residues of peptide substrate by radioactive assay. An outline of the steps:
(§1)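 Enzymes (PRMT5 as PRMT5-MEP50 complex, MLL1 as MLL1 complex) in 20 μL reactions with 3H-SAM and substrates near each enzyme's Km; compound at 100 nM to 100 μM. Stopped with 7.5 M guanidine HCl, diluted in 20 mM Tris pH 8.0, incubated 1 h on streptavidin FlashPlate, read as CPM. No-compound CPM was 100% activity; no-enzyme CPM was 0% background.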

The target of assay [2] is Histone-lysine N-methyltransferase SETDB1 (Homo sapiens, UniProt Q15047). The assay is described as follows: Inhibition of SETDB1 (unknown origin) assessed as incorporation of tritium-labeled methyl group to lysine or arginine residues of peptide substrate by radioactive assay. An outline of the steps:
as §1

Assay [3] addresses T2, Histone-lysine N-methyltransferase EHMT1 (Homo sapiens, UniProt Q9H9B1).
T2 sequence (Q9H9B1 whole entry): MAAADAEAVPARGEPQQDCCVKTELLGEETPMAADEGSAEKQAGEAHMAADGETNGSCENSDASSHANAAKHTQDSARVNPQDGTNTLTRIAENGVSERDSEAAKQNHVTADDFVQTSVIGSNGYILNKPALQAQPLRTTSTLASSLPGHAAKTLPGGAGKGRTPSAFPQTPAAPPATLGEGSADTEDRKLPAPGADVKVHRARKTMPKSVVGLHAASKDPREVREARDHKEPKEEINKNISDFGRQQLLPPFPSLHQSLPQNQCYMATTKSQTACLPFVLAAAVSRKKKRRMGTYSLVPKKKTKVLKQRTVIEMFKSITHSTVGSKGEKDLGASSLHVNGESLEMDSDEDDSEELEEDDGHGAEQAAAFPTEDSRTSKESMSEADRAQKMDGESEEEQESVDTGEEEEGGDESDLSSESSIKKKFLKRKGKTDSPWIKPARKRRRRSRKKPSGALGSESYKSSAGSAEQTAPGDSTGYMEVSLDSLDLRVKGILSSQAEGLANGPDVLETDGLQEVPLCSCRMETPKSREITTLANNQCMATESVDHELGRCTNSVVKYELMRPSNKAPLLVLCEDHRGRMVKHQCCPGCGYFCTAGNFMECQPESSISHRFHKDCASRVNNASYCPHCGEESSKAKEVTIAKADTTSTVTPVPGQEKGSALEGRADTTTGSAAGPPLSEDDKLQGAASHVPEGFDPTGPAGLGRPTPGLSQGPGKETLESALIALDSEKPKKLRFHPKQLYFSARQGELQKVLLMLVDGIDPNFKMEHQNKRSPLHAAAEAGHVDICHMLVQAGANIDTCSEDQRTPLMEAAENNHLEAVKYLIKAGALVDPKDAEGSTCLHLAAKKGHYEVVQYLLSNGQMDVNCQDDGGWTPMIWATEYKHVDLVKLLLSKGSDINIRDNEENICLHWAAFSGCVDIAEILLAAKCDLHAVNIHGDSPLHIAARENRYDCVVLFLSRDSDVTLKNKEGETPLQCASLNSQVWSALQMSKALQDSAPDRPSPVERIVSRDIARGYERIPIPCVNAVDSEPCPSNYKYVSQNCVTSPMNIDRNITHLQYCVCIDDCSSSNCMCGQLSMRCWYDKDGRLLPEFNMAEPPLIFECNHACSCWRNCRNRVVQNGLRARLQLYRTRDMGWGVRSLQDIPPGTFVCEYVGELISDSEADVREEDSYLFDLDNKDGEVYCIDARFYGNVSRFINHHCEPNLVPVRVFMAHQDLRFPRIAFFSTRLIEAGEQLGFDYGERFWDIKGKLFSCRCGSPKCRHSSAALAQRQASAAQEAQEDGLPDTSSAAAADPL
The assay is described as follows: Inhibition of GLP (unknown origin) assessed as incorporation of tritium-labeled methyl group to lysine or arginine residues of peptide substrate by radioactive assay. An outline of the steps: as §1

For assay [4], the target named is Histone-lysine N-methyltransferase SUV39H2 (Homo sapiens, UniProt Q9H5I1). The assay is described as follows: Inhibition of SUV39H2 (unknown origin) assessed as incorporation of tritium-labeled methyl group to lysine or arginine residues of peptide substrate by radioactive assay. An outline of the steps: as §1
Histone-lysine N-methyltransferase SUV39H2, sequence (Q9H5I1 whole entry): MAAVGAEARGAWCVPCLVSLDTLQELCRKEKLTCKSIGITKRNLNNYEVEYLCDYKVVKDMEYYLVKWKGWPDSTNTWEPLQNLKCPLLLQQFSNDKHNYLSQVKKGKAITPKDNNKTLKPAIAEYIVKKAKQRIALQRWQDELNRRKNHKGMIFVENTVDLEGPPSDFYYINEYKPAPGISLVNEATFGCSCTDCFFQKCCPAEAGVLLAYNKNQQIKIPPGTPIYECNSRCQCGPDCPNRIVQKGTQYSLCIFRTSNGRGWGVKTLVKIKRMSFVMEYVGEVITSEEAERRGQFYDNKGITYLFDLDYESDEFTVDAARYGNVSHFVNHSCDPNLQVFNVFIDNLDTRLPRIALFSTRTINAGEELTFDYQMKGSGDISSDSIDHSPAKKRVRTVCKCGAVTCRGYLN
The target in assay [5] is T3, Histone-lysine N-methyltransferase SETD7 (Homo sapiens, UniProt Q8WTS6).
T3 sequence (Q8WTS6 whole entry): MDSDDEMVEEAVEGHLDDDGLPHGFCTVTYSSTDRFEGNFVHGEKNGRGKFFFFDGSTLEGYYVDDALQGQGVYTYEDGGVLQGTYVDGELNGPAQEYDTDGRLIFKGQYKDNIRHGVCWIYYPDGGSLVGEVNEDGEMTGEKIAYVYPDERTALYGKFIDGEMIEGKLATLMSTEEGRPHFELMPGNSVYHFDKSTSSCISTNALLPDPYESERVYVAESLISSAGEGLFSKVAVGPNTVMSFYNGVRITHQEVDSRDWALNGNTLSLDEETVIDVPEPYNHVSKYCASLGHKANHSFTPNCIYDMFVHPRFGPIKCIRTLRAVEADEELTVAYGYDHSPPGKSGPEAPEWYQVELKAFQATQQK
As to the kind of experiment: Inhibition of SETD7 (unknown origin) assessed as incorporation of tritium-labeled methyl group to lysine or arginine residues of peptide substrate by radioactive assay. The gist of the method: as §1

Assay [6] addresses Protein arginine N-methyltransferase 3 (Homo sapiens, UniProt O60678). As to the kind of experiment: Inhibition of PRMT3 (unknown origin) assessed as incorporation of tritium-labeled methyl group to lysine or arginine residues of peptide substrate by radioactive assay. An outline of the steps: as §1
The target of assay [7] is Protein arginine N-methyltransferase 5 (Homo sapiens, UniProt O14744). The assay is described as follows: Inhibition of PRMT5 (unknown origin) assessed as incorporation of tritium-labeled methyl group to lysine or arginine residues of peptide substrate by radioactive assay. The gist of the method:
as §1

Assay [8] deals with Protein arginine N-methyltransferase 1 (Homo sapiens, UniProt Q99873). As to the kind of experiment: Inhibition of PRMT1 (unknown origin) assessed as incorporation of tritium-labeled methyl group to lysine or arginine residues of peptide substrate by radioactive assay. The gist of the method: as §1
The target in assay [9] is Histone-lysine N-methyltransferase KMT5B (Homo sapiens, UniProt Q4FZB7). The assay is described as follows: Inhibition of SUV420H1 (unknown origin) assessed as incorporation of tritium-labeled methyl group to lysine or arginine residues of peptide substrate by radioactive assay. The gist of the method:
as §1

For assay [10], the target named is Histone-lysine N-methyltransferase KMT5C (Homo sapiens, UniProt Q86Y97). The assay is described as follows: Inhibition of SUV420H2 (unknown origin) assessed as incorporation of tritium-labeled methyl group to lysine or arginine residues of peptide substrate by radioactive assay. An outline of the steps: as §1
In assay [11] the target is N-lysine methyltransferase SMYD2 (Homo sapiens, UniProt Q9NRG4). As to the kind of experiment: Inhibition of SMYD2 (unknown origin) assessed as incorporation of tritium-labeled methyl group to lysine or arginine residues of peptide substrate by radioactive assay. The gist of the method: as §1
N-lysine methyltransferase SMYD2, sequence (Q9NRG4 whole entry): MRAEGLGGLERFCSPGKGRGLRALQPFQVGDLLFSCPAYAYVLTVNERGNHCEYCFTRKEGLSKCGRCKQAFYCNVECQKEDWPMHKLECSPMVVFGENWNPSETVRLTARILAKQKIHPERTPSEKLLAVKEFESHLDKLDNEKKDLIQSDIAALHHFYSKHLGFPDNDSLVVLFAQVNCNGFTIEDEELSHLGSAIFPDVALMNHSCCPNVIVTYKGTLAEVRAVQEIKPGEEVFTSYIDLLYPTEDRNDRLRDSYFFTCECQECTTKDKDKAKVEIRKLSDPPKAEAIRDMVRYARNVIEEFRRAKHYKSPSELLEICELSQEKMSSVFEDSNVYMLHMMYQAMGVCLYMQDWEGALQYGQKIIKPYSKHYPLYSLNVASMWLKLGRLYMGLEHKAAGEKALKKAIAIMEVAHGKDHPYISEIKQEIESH
Assay [12] addresses DNA (cytosine-5)-methyltransferase 1 (Homo sapiens, UniProt P26358). As to the kind of experiment: Inhibition of DNMT1 (unknown origin) assessed as using dsDNA substrate by radioactive assay.
For assay [13], the target named is Histone-lysine N-methyltransferase 2A (Homo sapiens, UniProt Q03164). As to the kind of experiment: Inhibition of MLL1 (unknown origin) assessed as incorporation of tritium-labeled methyl group to lysine or arginine residues of peptide substrate by radioactive assay. The gist of the method:
as §1

Assay [14] addresses Histone-lysine N-methyltransferase, H3 lysine-79 specific (Homo sapiens, UniProt Q8TEK3). As to the kind of experiment: Inhibition of DOT1L (unknown origin) by filter-based assay. The gist of the method:
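Filter-format tritium assay: 20 μL reaction with 3H-SAM and substrates near Km, compound at 100 nM to 100 μM, incubated 1 h at room temperature. Precipitated with 10% TCA on filter plates, washed twice with 10% TCA and once with ethanol, scintillant added, CPM counted. No-compound CPM was 100% activity; no-enzyme CPM was 0%.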

Assay [15] concerns the target T4, N-lysine methyltransferase KMT5A (Homo sapiens, UniProt Q9NQR1).
T4 sequence (Q9NQR1 whole entry): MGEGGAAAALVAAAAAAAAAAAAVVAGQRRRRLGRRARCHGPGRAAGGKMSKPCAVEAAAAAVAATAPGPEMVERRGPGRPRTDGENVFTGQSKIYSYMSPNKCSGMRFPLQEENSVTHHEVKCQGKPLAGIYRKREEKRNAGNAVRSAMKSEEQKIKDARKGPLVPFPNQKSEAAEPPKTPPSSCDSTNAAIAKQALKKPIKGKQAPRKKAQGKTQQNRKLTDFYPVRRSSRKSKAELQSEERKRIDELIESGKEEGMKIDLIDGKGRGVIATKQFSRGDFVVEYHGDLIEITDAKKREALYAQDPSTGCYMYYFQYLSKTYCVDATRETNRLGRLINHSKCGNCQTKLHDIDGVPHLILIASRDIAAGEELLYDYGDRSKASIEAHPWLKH

Assay [16] has as its target T4, N-lysine methyltransferase KMT5A. The source holds these as a separate data set.

Histone-lysine N-methyltransferase, H3 lysine-79 specific, sequence (Q8TEK3 whole entry): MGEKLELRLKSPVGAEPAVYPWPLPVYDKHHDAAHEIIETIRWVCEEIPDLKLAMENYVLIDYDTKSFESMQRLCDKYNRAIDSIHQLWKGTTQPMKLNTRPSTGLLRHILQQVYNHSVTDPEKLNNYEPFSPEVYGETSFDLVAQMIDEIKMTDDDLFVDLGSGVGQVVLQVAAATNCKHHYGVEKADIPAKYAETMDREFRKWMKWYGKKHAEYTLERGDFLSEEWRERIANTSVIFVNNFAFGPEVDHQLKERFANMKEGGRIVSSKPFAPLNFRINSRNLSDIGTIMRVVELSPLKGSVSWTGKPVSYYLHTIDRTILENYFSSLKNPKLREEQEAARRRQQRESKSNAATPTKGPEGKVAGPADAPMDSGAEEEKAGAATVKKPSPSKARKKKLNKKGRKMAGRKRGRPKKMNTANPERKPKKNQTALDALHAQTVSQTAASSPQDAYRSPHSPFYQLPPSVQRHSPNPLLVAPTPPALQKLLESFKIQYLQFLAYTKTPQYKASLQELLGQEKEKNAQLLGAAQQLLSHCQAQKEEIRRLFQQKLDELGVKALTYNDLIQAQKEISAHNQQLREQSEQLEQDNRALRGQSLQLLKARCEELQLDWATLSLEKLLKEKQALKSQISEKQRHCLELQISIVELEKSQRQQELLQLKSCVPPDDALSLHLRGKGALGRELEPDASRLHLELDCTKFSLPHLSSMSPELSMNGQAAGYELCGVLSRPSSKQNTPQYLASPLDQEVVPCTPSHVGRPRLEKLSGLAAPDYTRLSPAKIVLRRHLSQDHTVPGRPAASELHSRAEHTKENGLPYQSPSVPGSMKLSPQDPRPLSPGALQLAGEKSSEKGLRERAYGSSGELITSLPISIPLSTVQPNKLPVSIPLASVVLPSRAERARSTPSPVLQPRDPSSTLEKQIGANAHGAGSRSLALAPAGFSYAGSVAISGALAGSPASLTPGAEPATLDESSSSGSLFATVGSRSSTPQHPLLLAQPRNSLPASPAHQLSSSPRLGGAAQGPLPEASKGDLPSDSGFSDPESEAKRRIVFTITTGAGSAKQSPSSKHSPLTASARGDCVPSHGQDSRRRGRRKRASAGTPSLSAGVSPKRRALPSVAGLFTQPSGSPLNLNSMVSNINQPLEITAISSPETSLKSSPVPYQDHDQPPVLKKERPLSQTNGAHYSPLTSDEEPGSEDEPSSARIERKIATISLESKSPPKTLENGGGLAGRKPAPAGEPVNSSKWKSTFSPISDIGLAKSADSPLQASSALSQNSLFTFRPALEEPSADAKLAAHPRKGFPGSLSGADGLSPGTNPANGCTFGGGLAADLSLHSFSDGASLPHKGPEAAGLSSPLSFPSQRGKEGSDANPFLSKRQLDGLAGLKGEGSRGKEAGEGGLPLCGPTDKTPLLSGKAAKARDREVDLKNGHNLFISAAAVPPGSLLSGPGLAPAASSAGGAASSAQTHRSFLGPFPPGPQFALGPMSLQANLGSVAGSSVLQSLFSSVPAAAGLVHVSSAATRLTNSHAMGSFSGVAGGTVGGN
DNA (cytosine-5)-methyltransferase 1, sequence (P26358 whole entry): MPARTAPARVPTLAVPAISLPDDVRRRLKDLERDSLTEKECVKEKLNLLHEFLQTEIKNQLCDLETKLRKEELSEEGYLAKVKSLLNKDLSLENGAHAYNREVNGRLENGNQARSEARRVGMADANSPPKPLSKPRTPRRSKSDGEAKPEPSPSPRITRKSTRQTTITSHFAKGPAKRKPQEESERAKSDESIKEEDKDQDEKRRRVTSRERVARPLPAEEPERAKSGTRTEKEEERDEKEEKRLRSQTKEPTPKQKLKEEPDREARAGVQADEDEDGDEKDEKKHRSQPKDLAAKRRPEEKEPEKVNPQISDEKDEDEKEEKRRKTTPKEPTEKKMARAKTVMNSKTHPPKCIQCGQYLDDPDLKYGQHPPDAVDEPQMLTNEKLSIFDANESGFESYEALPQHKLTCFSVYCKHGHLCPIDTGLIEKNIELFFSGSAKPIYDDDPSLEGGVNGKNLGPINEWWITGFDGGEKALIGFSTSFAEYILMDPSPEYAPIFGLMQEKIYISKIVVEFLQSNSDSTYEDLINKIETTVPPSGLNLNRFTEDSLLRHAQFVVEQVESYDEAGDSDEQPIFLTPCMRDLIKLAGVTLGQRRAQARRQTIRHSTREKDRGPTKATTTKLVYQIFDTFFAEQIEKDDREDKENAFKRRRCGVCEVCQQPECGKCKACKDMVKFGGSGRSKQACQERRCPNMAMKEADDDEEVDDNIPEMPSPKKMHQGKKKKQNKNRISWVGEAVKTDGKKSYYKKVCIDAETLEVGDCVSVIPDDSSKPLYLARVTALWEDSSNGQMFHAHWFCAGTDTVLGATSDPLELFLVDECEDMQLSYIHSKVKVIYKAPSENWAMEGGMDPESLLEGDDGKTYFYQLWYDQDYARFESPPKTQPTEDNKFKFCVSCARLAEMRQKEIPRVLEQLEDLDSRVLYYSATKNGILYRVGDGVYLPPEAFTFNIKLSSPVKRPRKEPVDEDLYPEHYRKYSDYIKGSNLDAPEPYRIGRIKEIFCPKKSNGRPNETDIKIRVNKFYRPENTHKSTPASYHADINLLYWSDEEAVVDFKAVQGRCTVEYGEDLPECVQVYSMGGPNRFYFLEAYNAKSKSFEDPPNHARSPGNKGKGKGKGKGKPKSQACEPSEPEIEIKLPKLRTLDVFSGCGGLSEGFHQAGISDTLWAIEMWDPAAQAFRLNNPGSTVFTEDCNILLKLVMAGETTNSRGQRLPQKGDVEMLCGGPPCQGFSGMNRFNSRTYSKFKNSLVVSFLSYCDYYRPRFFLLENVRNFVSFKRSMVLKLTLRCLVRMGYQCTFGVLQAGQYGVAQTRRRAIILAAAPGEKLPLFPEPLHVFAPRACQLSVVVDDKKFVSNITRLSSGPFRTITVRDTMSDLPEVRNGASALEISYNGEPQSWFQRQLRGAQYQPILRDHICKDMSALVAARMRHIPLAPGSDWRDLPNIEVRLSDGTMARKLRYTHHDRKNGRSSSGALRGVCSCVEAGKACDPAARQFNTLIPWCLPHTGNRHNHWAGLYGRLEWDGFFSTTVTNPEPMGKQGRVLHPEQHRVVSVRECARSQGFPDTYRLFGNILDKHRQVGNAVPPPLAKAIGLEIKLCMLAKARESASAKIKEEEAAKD
Histone-lysine N-methyltransferase KMT5B, sequence (Q4FZB7 whole entry): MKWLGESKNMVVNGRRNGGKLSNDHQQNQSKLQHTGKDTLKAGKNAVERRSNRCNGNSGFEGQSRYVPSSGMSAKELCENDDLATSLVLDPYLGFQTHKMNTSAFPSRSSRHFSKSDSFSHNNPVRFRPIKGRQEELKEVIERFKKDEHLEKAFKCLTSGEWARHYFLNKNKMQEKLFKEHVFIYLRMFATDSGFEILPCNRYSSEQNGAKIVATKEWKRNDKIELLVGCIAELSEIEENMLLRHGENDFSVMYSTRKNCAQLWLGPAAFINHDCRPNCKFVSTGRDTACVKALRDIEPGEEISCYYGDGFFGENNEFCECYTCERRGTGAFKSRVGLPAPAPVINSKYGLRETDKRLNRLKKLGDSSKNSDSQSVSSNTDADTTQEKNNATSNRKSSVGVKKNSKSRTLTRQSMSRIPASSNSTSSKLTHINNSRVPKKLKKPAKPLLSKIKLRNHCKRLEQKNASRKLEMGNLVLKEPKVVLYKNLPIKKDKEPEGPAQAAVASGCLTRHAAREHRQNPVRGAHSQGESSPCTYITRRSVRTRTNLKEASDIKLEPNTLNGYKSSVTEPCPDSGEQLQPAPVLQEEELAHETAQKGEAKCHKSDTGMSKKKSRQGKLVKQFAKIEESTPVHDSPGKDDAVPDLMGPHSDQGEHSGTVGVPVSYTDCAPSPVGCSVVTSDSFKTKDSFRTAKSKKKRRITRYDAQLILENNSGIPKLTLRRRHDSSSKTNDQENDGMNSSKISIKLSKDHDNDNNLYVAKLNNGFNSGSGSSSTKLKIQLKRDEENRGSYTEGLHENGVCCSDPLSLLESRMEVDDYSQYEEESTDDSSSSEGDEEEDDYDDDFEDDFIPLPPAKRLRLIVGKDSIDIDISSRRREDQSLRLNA

Take `COc1cc2nc(N3CCCC3)nc(NCCCCCN3CCCC3)c2cc1OC`: the IC50 in [1], in assay [2], in assay [3], in assay [4], in [5] and in assay [6] was greater than 100 µM throughout. Besides, the IC50 in assay [7], in [8], in assay [9], in assay [10], in assay [11] and in [12] was greater than 100 µM in each case. The IC50 in [13] and in assay [14] was greater than 100 µM throughout.

Take `COc1cc2nc(N3CCCC3)nc(N(C)CCCCCN3CCCC3)c2cc1OC`: the IC50 in assay [15] was greater than 250 µM; in [16], “Not Active”.

Take `COc1cc2nc(NC3CCCC3)nc(NCCCCCN3CCCC3)c2cc1OC`: in assay [15], the IC50 is greater than 250 µM.

In assay [15], `COc1cc2nc(NC3CCCCC3)nc(NCCCCCN3CCCC3)c2cc1OC` registered an IC50 greater than 250 µM.
